# Wnt act: Wnt/beta-catenin pathway activators, primary screen, cell-based, plate reader, single point. Wnt/beta-catenin reporter cell assay, activator. activation, % at 9.35 µM. actives 1.2% (n = 300,000). AID 743398, 2014; in the data active = activation above about 30%, passing the limit was not always enough; inconclusive = no clear call, values can overlap the other calls;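 note: 0% = neutral control wells and 100% = positive control wells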
# esBAF inh: Bmi1 luciferase reporter increase in mESCs, primary screen, esBAF inhibitor project, mouse ES cells, Bmi1 luciferase knock-in, single point; reporter increase, % at 12.5 µM; 24 h; 100% = twice the neutral-well signal; actives 2% (n = 350,000); AID 602393, 2012; in the data active = activation above about 40%; inconclusive = no clear call, values can overlap the other calls;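 note: 0% = median of the plate's neutral control wells and 100% = double that signal; a rise in the Bmi1 reporter signal indicates esBAF inhibition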
# Env fusion inh: inhibitors of HIV-1 Env-driven cell-cell fusion, primary screen, HeLa-JRFL effector, CEM21 target cells, luciferase | inhibition, % at 12.3 µM | actives 1.1% (n = 360,000);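 active = mean replicate inhibition score of at least 50 and every replicate individually at or above 50; inconclusive = only one of the two criteria met; inactive = mean below 50 and not all replicates reaching 50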;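 note: 0% = plate neutral controls and 100% = maraviroc near 300 nM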
# Cneo AK release: Cryptococcus neoformans cell lysis inducers, primary screen, AK release luminescence, single concentration; AID 651654, 2012; C. neoformans lysis, adenylate kinase release luminescence, 4 h; normalised: neutral wells 0, clomiphene wells 100; actives 0.2% (n = 360,000); lysis activity, % at 15 µM;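 active = mean lysis activity across replicates of at least 80%, whatever share of replicates individually reach that level; inactive = mean lysis activity below 80%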
#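 Material: C. neoformans cells; Schedule: 4 h static compound exposure, 37 °C, read 1 h post-reagent; Measured by: adenylate kinase release luminescence; Read-out: signal increase indicating cell lysis; Controls: Clomiphene as positive lysis control.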
# ERAP1 HTS inh: human ERAP1 aminopeptidase inhibitors, primary screen, biochemical, single point, plate reader; Endoplasmic reticulum aminopeptidase 1 (Homo sapiens), Q9NZ08; recombinant ERAP1, Leu-AMC fluorescence, 60 min; inhibition, % at 10.7 µM; actives 0.15% (n = 340,000);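 active = mean replicate inhibition of at least 30%, or all replicates individually reaching that 30% level; inactive = mean below 30% and not every replicate reaching it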;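 note: 0% = neutral control wells and 100% = L-leucinethiol positive control wells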
# Target sequence (Q9NZ08 whole entry, looked up): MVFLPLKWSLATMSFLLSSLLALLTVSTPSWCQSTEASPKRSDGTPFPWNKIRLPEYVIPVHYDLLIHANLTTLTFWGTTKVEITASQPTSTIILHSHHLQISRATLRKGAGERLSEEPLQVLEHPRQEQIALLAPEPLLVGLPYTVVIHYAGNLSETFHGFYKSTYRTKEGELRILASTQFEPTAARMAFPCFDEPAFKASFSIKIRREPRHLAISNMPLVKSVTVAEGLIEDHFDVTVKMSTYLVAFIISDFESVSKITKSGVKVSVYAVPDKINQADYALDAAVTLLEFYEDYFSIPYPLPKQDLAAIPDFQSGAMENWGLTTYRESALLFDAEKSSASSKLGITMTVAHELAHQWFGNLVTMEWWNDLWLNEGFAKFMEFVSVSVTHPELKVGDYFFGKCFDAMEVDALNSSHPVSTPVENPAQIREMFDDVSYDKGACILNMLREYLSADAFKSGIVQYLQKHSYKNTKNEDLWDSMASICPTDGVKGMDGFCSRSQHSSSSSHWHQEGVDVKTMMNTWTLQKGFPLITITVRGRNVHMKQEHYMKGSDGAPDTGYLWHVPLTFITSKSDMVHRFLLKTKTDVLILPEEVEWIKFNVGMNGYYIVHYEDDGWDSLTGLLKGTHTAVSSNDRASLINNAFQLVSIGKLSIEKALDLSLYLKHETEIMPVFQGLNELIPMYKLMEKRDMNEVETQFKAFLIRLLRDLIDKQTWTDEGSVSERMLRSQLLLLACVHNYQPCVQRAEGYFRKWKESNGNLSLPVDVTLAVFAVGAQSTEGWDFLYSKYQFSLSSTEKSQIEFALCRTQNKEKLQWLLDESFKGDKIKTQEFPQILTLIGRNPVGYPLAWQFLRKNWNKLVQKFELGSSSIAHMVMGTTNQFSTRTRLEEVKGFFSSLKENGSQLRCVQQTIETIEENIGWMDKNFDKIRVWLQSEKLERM
# MITF act: activators of MITF-driven TRPM1 promoter reporter, primary screen, cell-based, SK-MEL-5, luciferase, single point; SK-MEL-5 TRPM1-promoter luciferase, 24 h; % of positive control, neutral wells = 0; activation, % at 12.5 µM; actives 0.75% (n = 300,000); AID 588334, 2011;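 active = mean activation of at least 80% with every replicate also reaching 80%; inconclusive = mean reaches 80% but some replicate falls short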;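 note: 0% = neutral control wells and 100% = parthenolide positive control wells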
# The depositor's hits bear a star; ? = inconclusive; . = no result shown; [ ] = another dose, or the depositor's remark. Rows were chosen to be rich in hits. Some 3.5% of all compounds tested hit in one or more screens of this group.
SMILES,Wnt act,esBAF inh,Env fusion inh,Cneo AK release,ERAP1 HTS inh,MITF act
Cc1ccc2cc(NC(=O)c3cccc(F)c3)ccc2n1,49.7*,15.8,-166.7,.,.,.
O=[N+]([O-])c1ccc(-c2cnc3ccccc3n2)cc1,4.3,55.1*,-65.2,1.8,2.7,.
Cc1ccc(C)c(NC(=S)c2ccc3ccccc3n2)c1,21.8,75.6*,-22.3,-6.1,1.3,43.7
O=C(NCC[C@@H]1CC[C@H](NS(=O)(=O)c2cccc(F)c2)[C@H](CO)O1)C1CCCCC1,.,1.3,-8.1[16.7 µM],1.6,-0.2,.
O=C(C[C@@H]1CC[C@H]2[C@@H](COC[C@@H](O)CN2C(=O)Nc2cccc(Cl)c2)O1)NCC1CCCCC1,.,0.6,.,-12.0,-0.6,.
O=C1c2ccccc2C(=O)N1c1ccc(Br)c2cccnc12,-0.9,12.9,-8.0,1.4,-2.7,-2.9
CCOC(=O)c1sc2nc3n(c(=O)c2c1C)CCC3,-2.6,17.3,-40.2,-4.0,0.7,25.0
N/C(=N\C(=S)Nc1ccccc1)c1ccccc1,41.7*,82.3*,-93.3,-9.4,-0.2,?
CC(CC(=O)Nc1ccc2c(c1)OCCO2)c1ccccc1 (stereo unspecified),55.7*,55.1*,9.3,-1.5,.,.
CC(C)CNCC(=O)N1c2ccccc2Sc2ccccc21,-4.6,.,-33.7,0.3,.,-8.2
O=C(C1CCOCC1)N1[C@H](CO)[C@@H]2c3ccccc3NC[C@@H]21,.,3.3,.,-3.6,.,.
CN(C)C(=O)c1ccc(COc2ccccc2Br)o1,.,62.1*,.,-3.7,.,65.3
CC(=O)c1cccc(NC(=O)NC2CCCCCCC2)c1,0.4,.,-31.8,-1.4,0.5,10.2
CC(C)NC(=O)N(C)C[C@@H]1Oc2ccc(NC(=O)c3ccncc3)cc2C(=O)N([C@@H](C)CO)C[C@H]1C,.,3.5,-0.1[16.7 µM],-3.9,-1.8,.
O=C(C[C@H]1C[C@@H]2c3cc(NS(=O)(=O)c4ccc(F)cc4)ccc3O[C@@H]2[C@@H](CO)O1)NCc1ccc(Cl)cc1,.,9.1,?,-3.0,-0.4,.
O=C(CCl)N(O)c1ccc(C=Cc2ccccc2)cc1,39.7*,.,-7.5,.,-3.5,25.9
O=C(C[C@@H]1C=C[C@@H](NC(=O)CN2CCOCC2)[C@@H](CO)O1)NC1CCC1,.,-3.5,8.0[16.7 µM],0.0,-3.0,.
CN(C)CC(=O)Nc1ccc2c(c1)[C@H]1C[C@H](CC(=O)NC3CCCCC3)O[C@@H](CO)[C@H]1O2,.,0.7,-1.1[16.7 µM],52.1,-0.8,.
COCCCNC(=O)c1ccc2nc(Cc3ccc(OC)cc3)oc2c1,8.1,70.6*,-51.0,-1.6,-0.3,39.9
O=C(NCCc1cccs1)c1ccc(Cl)c(Cl)c1,36.8*,.,-54.1,.,0.1,93.8*
Cc1nc(-c2ccc(Cl)cc2)sc1C1(C)CC(c2cccc(Cl)c2)=NO1 (stereo unspecified),10.8,20.9,-8.3,4.6,-0.4,39.3
COCCNC(=O)c1ccc2c3n(nc2c1)-c1ccc(C)cc1CO3,43.1*,79.5*,-120.0,8.2,.,?
Cc1cc(C)nc(Nc2ccc(O)cc2)n1,1.8,-2.4,-7.3,-2.6,0.3,11.4
CCc1ccc(C(=O)N/N=C(\C)c2cccnc2)s1,10.6,43.3*,-11.7,-0.5,1.5,109.1*
C(=N\Nc1nc(-c2ccccc2)cs1)/c1ccco1,.,.,-72.3,.,.,97.2*
Cc1noc(C)c1NC(=O)Nc1ccc2c(c1)C(=O)N([C@@H](C)CO)C[C@@H](C)[C@@H](CN(C)Cc1ccccc1)O2,.,2.3,-5.1[16.7 µM],-0.5,0.8,.
Cc1cc(C)cc(N=c2c([N+](=O)[O-])nn(-c3ccc4c(c3)OCCO4)n2O)c1,-7.5,11.9,65.2*,-2.8,-2.8,-6.9
Cc1noc(C)c1S(=O)(=O)Nc1ccc2c(c1)C(=O)N([C@@H](C)CO)C[C@H](C)[C@H](CN(C)C(=O)Nc1ccccc1)O2,.,-1.3,2.1[16.7 µM],-1.2,-6.2,.
